Bioassay records as filed in PubChem.
Hits are enriched below; roughly 3.2% of the tested compounds scored in any of these assays.
GASC-1 inh: human JMJD2C demethylase inhibition | Q9H3R0 | GST-JMJD2C(1-420) H3K9me3 demethylation, DELFIA europium | inhibition, % at 2.35 µM | actives 0.069% (n = 330,000);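 active = more than half of a compound's replicate wells show inhibition beyond 50%, single wells judged on their own value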;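 note: signal counts dimethyl H3K9 product captured on neutravidin plate; 0% = median of DMSO wells and 100% = 0.3 times that DMSO median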
DAX1 inh-1: inhibits human nuclear receptor DAX1; P51843; HEK293 Gal4-DAX1 luciferase reporter, luminescence; inhibition, % at 6.75 µM; actives 0.99% (n = 340,000);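 active = inhibition above the mean over all tested compounds plus 3 SD, cut at about 4.2% in these data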;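 note: 0% = DAX1-transfected cells with DMSO and 100% = empty-vector control cells with DMSO; inhibition shows as a rise in luminescence from relieved DAX1 repression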
Target sequence (P51843 207-470 limits assumed): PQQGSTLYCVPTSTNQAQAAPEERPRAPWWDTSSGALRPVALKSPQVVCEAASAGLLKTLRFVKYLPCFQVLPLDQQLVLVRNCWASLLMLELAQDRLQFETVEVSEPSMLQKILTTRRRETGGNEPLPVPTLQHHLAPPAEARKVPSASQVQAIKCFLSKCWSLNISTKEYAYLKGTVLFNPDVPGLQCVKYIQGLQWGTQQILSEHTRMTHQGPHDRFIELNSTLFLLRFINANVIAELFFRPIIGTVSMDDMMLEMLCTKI
DAX1 inh-2: inhibitors of DAX1 repression of SF-1 activated StAR promoter; HEK293T StAR-luciferase reporter, SF-1/DAX-1 repression relief; inhibition, % at 6.8 µM; actives 1.1% (n = 370,000);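 active = inhibition above the mean over all tested compounds plus 3 SD, cut at about 3.6% in these data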;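 note: 0% = DAX-1 cells with DMSO and 100% = cells lacking DAX-1 with DMSO; higher inhibition means more luminescence from relief of DAX-1 repression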
NR2E3 ag-1: human photoreceptor-specific nuclear receptor agonism. Q9Y5X4. CHO-S Gal4-NCOR/VP16-NR2E3 two-hybrid, luciferase. inhibition of corepressor binding, % at 3.98 µM. actives 0.35% (n = 360,000). AID 602229;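 active = inhibition above the mean of all tested compounds plus 3 SD, cut at about 70% in these data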;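 note: 0% = DMSO with NR2E3 transfected cells and 100% = cells lacking NR2E3 construct; higher means lower luciferase signal from less NR2E3 corepressor binding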
Target sequence (Q9Y5X4 whole entry, looked up, the tested form may be a part): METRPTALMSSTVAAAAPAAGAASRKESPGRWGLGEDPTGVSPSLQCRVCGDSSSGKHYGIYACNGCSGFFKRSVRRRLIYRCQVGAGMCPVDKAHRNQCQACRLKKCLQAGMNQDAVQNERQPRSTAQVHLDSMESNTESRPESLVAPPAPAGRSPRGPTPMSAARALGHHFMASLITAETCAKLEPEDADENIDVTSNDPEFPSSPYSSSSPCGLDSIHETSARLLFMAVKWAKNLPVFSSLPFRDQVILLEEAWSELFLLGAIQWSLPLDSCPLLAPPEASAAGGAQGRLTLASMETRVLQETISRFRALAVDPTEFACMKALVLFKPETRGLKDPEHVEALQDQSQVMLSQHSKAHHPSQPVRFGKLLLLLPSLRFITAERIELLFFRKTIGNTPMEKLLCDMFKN
SMARCA2 activ: activators of SMARCA2 function; MG213 cells, MMTV-luciferase reporter, dexamethasone, overnight; activation, % at 9.1 µM; actives 1% (n = 370,000); in the data active = activation above about 7.8%;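 note: 0% = vehicle wells and 100% = reference activator wells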
NR2E3 ag-2: agonists of human nuclear receptor NR2E3 | GST-NR2E3/biotin-RetCOR TR-FRET, 1536-well | actives 0.12% (n = 320,000) | inhibition of corepressor binding, % at 4.78 µM | Q9Y5X4;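 active = percent inhibition above the cutoff of mean plus 3 SD of all tested compounds, set per screening campaign, cut at about 20% in these data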;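 note: 0% = DMSO wells and 100% = biotin wells as full block of FRET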
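system = GST-tagged NR2E3 plus biotinylated RetCOR corepressor | input = 1.35 nM GST-NR2E3 | also added = 7 nM biotin-RetCOR | schedule = 5 h incubation at 4 °C | measured by = TR-FRET with europium anti-GST and streptavidin-D2, 340 nm excitation | read-out = percent loss of FRET ratio relative to control wells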
Starred values were filed as active, the others as inactive; / = not tested or not shown; ! = not active in a repeat.

SMILES | GASC-1 inh | DAX1 inh-1 | DAX1 inh-2 | NR2E3 ag-1 | SMARCA2 activ | NR2E3 ag-2
Cc1cccc(NC(=O)C2CCCN(S(=O)(=O)c3c(C)nn(C)c3C)C2)n1 (stereo not drawn) | 63* | -2 | -1 | 3 | -1 | 0
Cc1ccccc1OCCC(=O)OCC(=O)NC1CCS(=O)(=O)C1 (stereo not drawn) | 5 | 2 | 2 | -12 | -2 | 3
Cc1ccc(NC(=O)c2ccc3c(c2)OCO3)cc1Cl | 14 | 4.7* | 3 | -147 | 6 | -1
COc1ccc(CN2C(=O)N3Cc4ccc(C)cc4C3CS2(=O)=O)cc1 (stereo not drawn) | / | / | -1 | / | 4 | /
O=C(COc1ccccc1[N+](=O)[O-])N1CCC(Cc2ccccc2)CC1 | -7 | 0 | -1 | -13 | -4 | 0
Cc1cccc(-c2nc(-c3ccncc3)no2)c1 | -3 | 5.3* | 2 | -80 | 4 | -1
Cn1cc(-c2coc3c(C(=O)NCc4cccnc4)cccc23)cn1 | / | / | -3 | -26 | -4 | /
O=c1[nH]c2ccccc2c(O)c1Cc1ccccc1 | -14 | 4.7* | -1 | 17 | 4 | 3
CS(=O)(=O)N1CCC(C(=O)Nc2ccc(F)cc2F)CC1 | -6 | -1 | -1 | -19 | -2 | -1
O=C(COC(=O)c1cc2c(s1)CCC2)Nc1ccc(F)cc1 | -6 | 4.5* | 0 | 7 | 0 | -2
O=C(NCCCO)/C(=C/c1ccc(-c2cccc([N+](=O)[O-])c2)o1)NC(=O)c1ccccc1 | 5 | 3 | -1 | -31 | 1 | -2
O=C(/C=C/c1cccs1)NNC(=O)c1ccccc1 | 6 | 0 | 2 | -38 | 0 | 0
O=C(CCCN1CCC(C(=O)c2ccc(F)cc2)CC1)c1ccc(F)cc1 | 2 | 1 | 0 | -1 | -2 | 1
COc1ccc(Cn2ccc3ccc(-c4ccc5ccn(C(=O)c6ccccc6OC)c5c4)cc32)cc1 | / | / | 0 | / | -1 | /
CC(C)(C)c1ccc(S(=O)(=O)N2CCC(C(=O)NCc3cccs3)CC2)cc1 | / | / | 0 | / | -5 | /
Cc1ccccc1-c1cccc(CN2CCN(C)C(CCO)C2)c1 (stereo not drawn) | 9 | 4.6* | 0 | -10 | 5 | 2
COC(=O)[C@]12C[C@H](CC(=O)N3CCC(c4ccccc4)CC3)C(=O)N(Cc3ccc(Cl)cc3Cl)C1=C[C@H](C1CCCC1)O[C@@H]2C | / | / | -1 | / | -2 | /
O=C(Nc1ccc2c(c1)OCO2)c1cc(C2CCCCN2S(=O)(=O)Cc2ccccc2)on1 (stereo not drawn) | / | / | 4.4* | -123 | 5 | /
Cc1cc(C)n(-c2nc3ccccc3nc2N2CCC(C)CC2)n1 | 9 | 0 | -1 | 0 | -2 | 5
COc1cccc([C@H]2NC(=O)C/C=C/[C@@H](C)[C@@H](c3cccc(OC)c3)NC(=O)C/C=C/[C@H]2C)c1 | / | / | -1 | / | -2 | /
Oc1ccc(/C=N/N2CCOCC2)c(O)c1O | 0 | 6.2* | -1 | -53 | -1 | 1
COc1ccc(NC(=O)CCC(=O)OC(C(=O)c2ccccc2)c2ccccc2)cc1 (stereo not drawn) | -2 | 2 | 0 | -2 | -2 | -2
CCOC(=O)N1CCN(C(=O)CCn2nc(-c3ccccc3)ccc2=O)CC1 | -3 | 4.8* | 0 | 16 | -3 | -1
Cc1ccccc1CSCCNC(=O)COc1ccc(Cl)cc1 | 2 | 6.6* | -1 | -6 | -3 | 1
CN(CC(=O)Nc1cccc(F)c1)C(=O)c1ccc(N2CCCCCC2)c([N+](=O)[O-])c1 | 5 | -1 | -4 | -2 | -2 | -2
SMILES | GASC-1 inh | DAX1 inh-1 | DAX1 inh-2 | NR2E3 ag-1 | SMARCA2 activ | NR2E3 ag-2
COC(=O)[C@]12C[C@H](CC(=O)NCc3ccccc3)C(=O)N(CCc3ccc(OC)c(OC)c3)C1=C[C@H](C(C)C)O[C@@H]2C1CC1 | / | / | 0 | / | -2 | /
CC(=O)Nc1ccc(S(=O)(=O)C(C#N)c2nc3ccccc3nc2NCCCO)cc1 (stereo not drawn) | -26 | 5.3* | 0 | -21 | -5 | 2
CCN(CC)CCCN=C(C)C1=C(O)c2ccccc2C1=O | 27 | / | 0 | -2 | -2 | -1
COc1ccc(OC)c(-c2nnc(SCC(=O)NC3CCCCC3)o2)c1 | 3 | 1 | -1 | -1 | 0 | -3
CC1CCN(C2=NC(=O)N(c3ccc(Br)cc3)C(=O)C2)CC1 | / | / | 0 | / | -2 | /
OC(c1ccccc1)c1ncc(-c2ccccc2Cl)[nH]1 (stereo not drawn) | / | / | 2 | -99 | 7.9* | /
O=S(=O)(Nc1cccc(-c2ccc(N3CCCCCC3)nn2)c1)c1ccccc1Cl | -3 | 0 | 1 | -14 | -1 | 0
O=C(COc1ccc(Cl)cc1Cl)c1ccc[nH]1 | 11 | 8.0* | 0 | -71 | -1 | 1
O=C(/C=C/Nc1cccc(F)c1)c1ccco1 | -1 | 3 | 3 | -154 | 5 | -2
O=C(NC1CCCC1)C1CCCN(S(=O)(=O)c2cccc3cccnc23)C1 (stereo not drawn) | 2 | -2 | 0 | -18 | -4 | 4
CC1=C2N=C(N)N(Cc3ccccc3)C(Cc3ccccc3)C2n2c(=O)n(-c3ccccc3)c(=O)n2C1 (stereo not drawn) | / | / | 0 | / | -3 | /
N/C(=N\OC(=O)c1ccc(Cl)cc1)c1ccccn1 | 8 | -4 | 4.2* | -73 | 1 | -3
CCOC(=O)c1sc2nc(-c3ccccc3)ccc2c1N | -1 | 2 | 4.3* | -87 | 1 | 3
Cc1ccc(N2CC(NS(=O)(=O)c3cccnc3)CC2=O)cc1C (stereo not drawn) | 2 | 2 | 0 | 0 | 7 | 1
Brc1ccccc1OCCCCn1cnc2ccccc21 | 9 | -2 | -2 | 29 | -4 | -3
CCCCc1nc2cc(C(=O)N3CCCCC3CC(=O)OCC)ccc2o1 (stereo not drawn) | 6 | 1 | 0 | -43 | 2 | -4
c1ccc(-c2cnc(-c3ccccc3)nn2)cc1 | -4 | 0 | 3.7* | -113 | 7.9* | 3
O=C(CN1CCc2onc(-c3ccc(-n4cc(-c5ccccc5)nn4)cc3)c2C1=O)N1CCOCC1 | / | / | 3 | / | 2 | /
COc1ccc(S[C@]2(C(=O)N3CCN(C(C)=O)CC3)CC(=O)N(C(=O)C3CC3)[C@@H]2c2ccc(OC)cc2)cc1 | / | / | -2 | / | -2 | /
O=S(=O)(c1ccccc1Br)N(Cc1cn(CC2CCCCC2)nn1)C1CC1 | / | / | -1 | / | -2 | /
O=S(=O)(Nc1nc2ccccc2nc1N1CCc2ccccc2C1)c1ccc(Br)cc1 | 3 | -1 | 5.8* | -142 | 7 | 2
CC1Cc2ccccc2N1S(=O)(=O)c1cccc(C(=O)N2CCCCC2)c1 (stereo not drawn) | / | -2 | -1 | 2 | -1 | /
COc1cc(NS(=O)(=O)c2ccc(NC(=O)c3ccco3)cc2)nc(OC)n1 | -1 | 0 | 0 | -5 | -4 | 3
CCCCCCCC(=O)O | / | 4.7* | 0 | 11 | 1 | /
O=C(CCN1C(=O)S/C(=C\c2ccc(Cl)cc2)C1=O)Nc1ccc(C(=O)O)cc1 | 0 | 1 | 1 | -20 | -3 | 2
C=CCOC(=O)C1=C(C)NC(SCC(=O)NC(=O)OCC)=C(C#N)C1c1cccnc1 (stereo not drawn) | -15 | 5.3*! | 0 | -18 | 4 | 6
Cc1ccc(C(=O)C(OC(=O)CCC(=O)Nc2cccc(C)c2)c2ccccc2)cc1 (stereo not drawn) | -3 | 4.7* | 0 | -10 | -1 | 1
